PubChem BioAssay
The source made the active and inactive calls.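 Rule for the calls, unless noted: active = viability at or below 10% of carrier control in both of two separate runs; inconclusive = viability at or below 10% in only one of the two runs; inactive = the rest.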

Key:
[1] = Her2 expression decrease, cell viability multiplex – SKBR3 breast tumor cells, AlphaScreen, ATP viability, primary screen (AID 461;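 active = Her2 level under about 52% in both replicate screens, with viability over 70% of control, limit read from the data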;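 for Her2 level: lower value means less Her2 protein in the cells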;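 for viability: percent of carrier control wells set as 100% viability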); settings: SKBR3 Her2 protein level, 18-24 h, measured here: SKBR3 viability, ATP luminescence, at 10 µM
[2] = target: Receptor tyrosine-protein kinase erbB-2 (Homo sapiens) (UniProt P04626); assay: as above; settings: 18-24 h, at 10 µM, stronger effect = lower value
[3] = reduced viability of SK-BR-3 breast cancer cells – cell-based, 24 h, human, pilot screen (AID 572); settings: SK-BR-3 viability, CellTiter-Glo luminescence, at 10 µM, stronger effect = lower value;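 note: compound exposure lasted between 18 and 24 h rather than exactly 24 h; 100% = carrier-treated control wells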
[4] = HUVEC growth inhibition – cell-based, human, primary screen (AID 575;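 active = viability at or below 30% in both replicate assays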;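 note: 100% = median of untreated cell wells with 0.1% DMSO on each plate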); settings: HUVEC proliferation, CellTiter-Glo luminescence, 72 h; at 10 µM; stronger effect = lower value
Procedure, shortened: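 System – primary HUVEC, no more than 12 passages · Medium – Low-serum (2% FBS) EBM, supplemented · Times – 72 h exposure, 37 °C, 5% CO2, 30 min RT equilibration · Measured by – luminescent ATP assay · Read-out – % viability relative to median vehicle-well signal on each plate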

[5] = H69AR cell proliferation blockers – human, duplicate replicates, primary screen (AID 580;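 active = viability at or under a set limit in both replicates, limit being median viability minus 3 SD, cut at about 48% in these data, passing the limit was not always enough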;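 note: 100% = mean luminescence of untreated wells and 0% = no signal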); settings: H69AR lung tumor cells viability, ATP luminescence, 72 h; at 10 µM; stronger effect = lower value
[6] = MRP1 drug-resistance reversers in H69AR cells – cell-based, doxorubicin co-treatment, pilot screen (AID 601;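 active = viability loss from added drug above about 55%, and viability with drug at most 40%, in both replicates, limit read from the data, passing the limit was not always enough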); settings: CellTiter-Glo, 72 h, at 10 µM; for differential viability (reversal): stronger effect = higher value
[7] = yeast transport mutant growth inhibition pilot in 384-well plates, post-Golgi transport modulator project (AID 636; in the data active = inhibition above about 31%); settings: absorbance 615 nm, about 18 h, stronger effect = higher value
[8] = growth suppression of yeast trafficking mutant, preliminary HTS, modulators of trafficking downstream of Golgi apparatus project, 1536-format plate, OD 615 nm (AID 637; in the data active = inhibition above about 30%); settings: yeast transport mutant growth, absorbance 615 nm, 18 h; stronger effect = higher value
[9] = H69AR cells + 2 uM doxorubicin, measured here: viability with 2 uM doxorubicin, stronger effect = lower value
[10] = H69AR cells, compound alone cytotoxicity

Chain of Receptor tyrosine-protein kinase erbB-2 (Homo sapiens) (P04626 whole entry, looked up): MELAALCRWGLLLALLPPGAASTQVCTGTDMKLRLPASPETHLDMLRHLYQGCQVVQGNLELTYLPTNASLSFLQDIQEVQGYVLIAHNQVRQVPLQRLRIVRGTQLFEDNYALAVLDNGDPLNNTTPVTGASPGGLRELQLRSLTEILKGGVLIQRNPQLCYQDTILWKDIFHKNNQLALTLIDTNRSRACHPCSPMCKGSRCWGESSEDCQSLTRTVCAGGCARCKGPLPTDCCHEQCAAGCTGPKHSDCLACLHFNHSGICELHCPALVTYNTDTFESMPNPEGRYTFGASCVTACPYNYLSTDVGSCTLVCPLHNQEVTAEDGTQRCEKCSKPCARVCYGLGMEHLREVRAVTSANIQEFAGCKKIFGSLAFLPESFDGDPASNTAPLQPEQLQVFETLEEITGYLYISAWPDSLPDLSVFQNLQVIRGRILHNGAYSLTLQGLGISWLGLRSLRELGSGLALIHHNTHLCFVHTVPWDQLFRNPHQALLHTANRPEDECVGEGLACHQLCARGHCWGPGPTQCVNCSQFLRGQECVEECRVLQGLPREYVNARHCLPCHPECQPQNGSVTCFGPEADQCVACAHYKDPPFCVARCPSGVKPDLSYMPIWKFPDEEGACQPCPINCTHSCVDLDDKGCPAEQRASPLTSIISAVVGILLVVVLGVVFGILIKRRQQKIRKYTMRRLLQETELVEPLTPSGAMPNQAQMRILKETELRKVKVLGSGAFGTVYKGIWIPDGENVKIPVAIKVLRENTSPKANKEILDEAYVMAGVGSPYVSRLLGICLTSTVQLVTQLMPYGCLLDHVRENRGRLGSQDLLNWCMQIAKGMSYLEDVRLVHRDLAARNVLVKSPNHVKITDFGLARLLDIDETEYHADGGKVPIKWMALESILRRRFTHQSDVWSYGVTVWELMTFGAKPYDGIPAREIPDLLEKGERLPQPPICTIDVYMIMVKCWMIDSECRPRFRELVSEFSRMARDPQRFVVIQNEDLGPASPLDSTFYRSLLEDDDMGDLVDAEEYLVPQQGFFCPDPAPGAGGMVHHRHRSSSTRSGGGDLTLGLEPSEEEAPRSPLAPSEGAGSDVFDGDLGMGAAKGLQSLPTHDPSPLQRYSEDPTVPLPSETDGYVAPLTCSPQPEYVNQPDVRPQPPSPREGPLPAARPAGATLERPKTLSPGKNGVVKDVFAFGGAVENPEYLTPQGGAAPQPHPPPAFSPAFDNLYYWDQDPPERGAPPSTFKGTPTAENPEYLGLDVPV

| Compound | viability [1] [%] | Her2 level [2] | viability [3] | viability [4] | viability [5] | differential viability (reversal) ([6]; H69AR cells + 2 uM doxorubicin) | viability [6, 9] [%] | viability [6, 10] [%] | inhibition [7] | inhibition [8] |
| --- | --- | --- | --- | --- | --- | --- | --- | --- | --- | --- |
| CC(=O)Nc1ccc(Cl)c(C(N)=O)c1 | 110 | 108% (inactive) | 110% (inactive) | 97.1% (inactive) | 95.3% (inactive) | 8.55% (inactive) | 86.8 | 95.3 | -3.68% (inactive) | 6.07% (inactive) |
| CC(C)NC(=O)CSc1nc2ccccc2n1-c1ccccc1 | 88.5 | 101% (inactive) | 88.5% (inactive) | 100% (inactive) | 84.3% (inactive) | -8.05% (inactive) | 92.4 | 84.3 | 2.86% (inactive) | -4.13% (inactive) |
| O=C(CCN1C(=O)C2C3C=CC(C3)C2C1=O)NCCc1ccccc1Cl (stereo not given) | 95 | 68.5% (inactive) | 95% (inactive) | 94.2% (inactive) | 95.2% (inactive) | 10.5% (inactive) | 84.7 | 95.2 | -6.49% (inactive) | -5.08% (inactive) |
| COc1ccc(-n2c(SCC(=O)Nc3ccc(C(=O)O)cc3)nnc2-c2cccs2)cc1 | 112 | 94% (inactive) | 112% (inactive) | 99.4% (inactive) | 109% (inactive) | 15.2% (inactive) | 93.4 | 109 | -1.97% (inactive) | -4.36% (inactive) |
| CCn1nc(C(=O)OCC(=O)N2CCc3ccccc32)c2ccccc2c1=O | 99.5 | 106% (inactive) | 99.5% (inactive) | 88.2% (inactive) | 96.8% (inactive) | 2.27% (inactive) | 94.6 | 96.8 | 1.41% (inactive) | -11.2% (inactive) |
| CCCCCc1c(O)nc(SCC(=O)NCC2CCCO2)[nH]c1=O (stereo not given) | 96 | 110% (inactive) | 96% (inactive) | 96.9% (inactive) | 105% (inactive) | 12.2% (inactive) | 93 | 105 | 0% (inactive) | -3.81% (inactive) |
| C=CCc1cc(OC)ccc1OCC(O)CN1CCN(c2ccc(OC)cc2)CC1 (stereo not given) | 82.5 | 78% (inactive) | 82.5% (inactive) | 89% (inactive) | 99.6% (inactive) | -4.29% (inactive) | 104 | 99.6 | 0.13% (inactive) | 8.57% (inactive) |
| CCSCCNC(=O)c1cc(-n2cnnc2)ccc1Cl | 138 | 106% (inactive) | 138% (inactive) | 108% (inactive) | 86.3% (inactive) | 0.415% (inactive) | 85.9 | 86.3 | -3.47% (inactive) | -1.48% (inactive) |
| Cc1ccccc1-c1noc(N)c1C#N | 110 | 70.5% (inactive) | 110% (inactive) | 92.3% (inactive) | 90% (inactive) | 1.42% (inactive) | 88.6 | 90 | -5.68% (inactive) | 4% (inactive) |
| COc1cccc(CN(C)CC(=O)NC(=O)NCc2ccco2)c1 | 106 | 100% (inactive) | 106% (inactive) | 92.7% (inactive) | 84.7% (inactive) | 5.36% (inactive) | 79.4 | 84.7 | 0.92% (inactive) | 21.4% (inactive) |
| Cc1ccc(C(C)C)c(OCCn2c(=O)oc3ccccc32)c1 | 89 | 133% (inactive) | 89% (inactive) | 87.9% (inactive) | 95.8% (inactive) | 13.5% (inactive) | 82.3 | 95.8 | 0.79% (inactive) | -3.83% (inactive) |
| CCOCCCn1c(=S)[nH]c2cc3c(cc2c1=O)OCO3 | 99 | 102% (inactive) | 99% (inactive) | 96.3% (inactive) | 97.6% (inactive) | 4.13% (inactive) | 93.4 | 97.6 | -3.38% (inactive) | -2.79% (inactive) |
| CCC(C)NC(=O)C1CCCN(S(=O)(=O)c2ccc(-n3cnnn3)cc2)C1 (stereo not given) | 109 | 104% (inactive) | 109% (inactive) | 104% (inactive) | 103% (inactive) | 14.5% (inactive) | 88.6 | 103 | -2.97% (inactive) | -10% (inactive) |
| Cc1nc2ccc(CCO)cc2s1 | 97.5 | 95.5% (inactive) | 97.5% (inactive) | 102% (inactive) | 93.9% (inactive) | -0.945% (inactive) | 94.8 | 93.9 | -5.89% (inactive) | 0.79% (inactive) |
| CN(CC(=O)NCCC1=CCCCC1)S(=O)(=O)c1ccc2c(c1)CCC(=O)N2 | 79 | 113% (inactive) | 79% (inactive) | 91.3% (inactive) | 110% (inactive) | 18% (inactive) | 91.7 | 110 | -2.27% (inactive) | -1.48% (inactive) |
